In the library only some 2.3% were active in any assay of this set; here they are far more common.
TRPC4 block = inhibitors of mouse TRPC4 channel, primary screen, Fluo4 calcium, HEK293 TRPC4beta/mu-opioid cells; Short transient receptor potential channel 4 (Mus musculus), Q9QUQ5; DAMGO-evoked Fluo4 calcium flux; hits give low values; B-score at 10 µM; 300,000 compounds, 0.39% hits;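 active = B-score over 3 SD under the library average, no early fluorescence shift, positive overall ratio signal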
Target sequence (Q9QUQ5 whole entry, looked up): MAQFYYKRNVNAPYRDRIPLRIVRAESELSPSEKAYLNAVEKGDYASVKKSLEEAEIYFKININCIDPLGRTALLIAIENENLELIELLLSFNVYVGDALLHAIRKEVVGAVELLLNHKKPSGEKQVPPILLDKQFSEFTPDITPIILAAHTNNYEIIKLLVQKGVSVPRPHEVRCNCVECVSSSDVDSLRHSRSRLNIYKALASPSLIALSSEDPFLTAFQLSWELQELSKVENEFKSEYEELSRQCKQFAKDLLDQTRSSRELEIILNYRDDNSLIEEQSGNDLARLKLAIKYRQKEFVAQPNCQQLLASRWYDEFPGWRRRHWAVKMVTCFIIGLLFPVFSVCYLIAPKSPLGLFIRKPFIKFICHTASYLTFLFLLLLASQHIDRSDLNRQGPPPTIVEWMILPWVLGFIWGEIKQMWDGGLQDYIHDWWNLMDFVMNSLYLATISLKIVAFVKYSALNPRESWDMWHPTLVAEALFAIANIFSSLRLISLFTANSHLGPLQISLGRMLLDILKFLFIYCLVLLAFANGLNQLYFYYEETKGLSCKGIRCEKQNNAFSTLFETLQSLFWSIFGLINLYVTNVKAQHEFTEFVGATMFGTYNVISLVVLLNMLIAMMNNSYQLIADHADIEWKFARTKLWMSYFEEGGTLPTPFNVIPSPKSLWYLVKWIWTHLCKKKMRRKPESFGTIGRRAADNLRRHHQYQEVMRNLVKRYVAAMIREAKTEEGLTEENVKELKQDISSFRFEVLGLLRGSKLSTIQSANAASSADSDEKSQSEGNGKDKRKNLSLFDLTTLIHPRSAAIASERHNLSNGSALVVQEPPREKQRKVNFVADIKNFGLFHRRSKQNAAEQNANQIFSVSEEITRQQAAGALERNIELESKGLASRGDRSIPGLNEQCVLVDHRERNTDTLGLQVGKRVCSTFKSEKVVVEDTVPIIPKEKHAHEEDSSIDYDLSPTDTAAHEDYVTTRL
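Assay system: HEK293 cells with stable TRPC4beta plus mu-opioid receptor expression. Dosing: single dose. Measured by: Fluo4 Ca2+ flux fluorescence. Also added: DAMGO in two steps, submaximal then maximal. Read-out: B score from integrated Fluo4 fluorescence ratio.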
TRPC4 act = activators of mouse TRPC4 channel, primary screen, Fluo4 calcium, HEK293 TRPC4beta/mu-opioid cells | Short transient receptor potential channel 4 (Mus musculus), Q9QUQ5 | Fluo4 calcium fluorescence; hits give high values | B-score at 10 µM | 310,000 compounds, 0.49% hits;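 active = B-score above 5 SD of library B-scores, and initial fluorescence ratio not above library mean plus 5 SD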;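 note: positive B-score marks a calcium rise read as TRPC4 activation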
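Incubation: 45 min room-temperature Fluo4 loading, 110 s read / System: HEK293 cells stably co-expressing mouse TRPC4beta and mu-opioid receptor / Signal: Fluo4 fluorescence, kinetic / Control set: buffer (low) and maximal DAMGO (high) / Measure: integrated baseline-normalised fluorescence ratio, converted to per-well B score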
TRPC4 potent = positive allosteric modulators of TRPC4, primary screen, cell-based, mouse TRPC4beta, HEK293 mu-opioid, Fluo-4 calcium | Short transient receptor potential channel 4 (Mus musculus), Q9QUQ5 | AID 2227, 2009 | DAMGO EC20, Fluo-4 Ca2+ flux; hits give high values | 310,000 compounds, 0.42% hits | B-score at 10 µM;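 active = B-score of calcium response area above 5 SD of library B-scores, with initial fluorescence ratio within 5 SD of library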
TRPC6 act = mouse TRPC6 channel activators, primary screen, cell-based, HEK293, membrane potential dye; Short transient receptor potential channel 6 (Mus musculus), Q61143; HEK293-TRPC6 membrane potential dye fluorescence; hits give high values; B-score at 10 µM; 310,000 compounds, 0.13% hits; AID 2550, 2010;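 active = B-score of the integrated fluorescence ratio above library mean plus 3 SD, and starting fluorescence ratio within library mean plus 5 SD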;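 note: higher score means more depolarization so channel activation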
TRPC6 inhibitor = mouse TRPC6 channel inhibitors, primary screen, cell-based, HEK293, membrane potential dye; Short transient receptor potential channel 6 (Mus musculus), Q61143; B-score at 10 µM; 310,000 compounds, 1.1% hits; AID 2553, 2010; ACh-evoked depolarization; hits give low values;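 active = B-score under library mean minus 3 SD, initial fluorescence not abnormally high, positive integrated signal ratio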;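 note: B-score derived from integrated fluorescence ratio over the kinetic read; more negative B-score means stronger inhibition of depolarization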
TRPC4 spec 2 = mouse TRPC4 off-target activity of TRPC6 inhibitors, second screen | shares compounds with TRPC6 inhibitor | 920 compounds, 42% hits | inhibition, % at 10 µM | AID 2776 | HEK293 TRPC4/MOR, membrane potential dye fluorescence; channel activated by saturating DAMGO dose;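 active = compounds whose fluorescence signal differed from control wells by over 3 SD, either direction, in both duplicate plates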
TRPC4 spec = mouse TRPC4 modulation by TRPC6 hits, confirmation, selectivity assay for TRPC6 inhibitor project, cell-based, HEK293 TRPC4/mu-opioid, membrane potential dye; 920 compounds, 61% hits; activity change, negative = inhibition, % at 10 µM; membrane potential fluorescence; shares compounds with TRPC6 inhibitor; AID 2777, 2010;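 active = rise or fall in signal beyond 3 SD of buffer-only wells in both replicate plates, either sign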;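 note: integrated kinetic ratio of fluorescence range over baseline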
HEK293 MPD ctr 2-1 = nonspecific membrane potential effects, parental HEK293, confirmation, counter-screen for TRPC6 inhibitor project, cell-based, second counter screen; parental HEK293 membrane potential dye fluorescence; maximal acetylcholine challenge after compound addition; signal change vs control, % at 10 µM; 920 compounds, 31% hits; shares compounds with TRPC6 inhibitor;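 active = membrane potential signal moving either way by over 3 SD of the maximum-effect control, in both duplicate plates, meaning non-specific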
HEK293 MPD ctr-1 = membrane potential modulation in parental HEK293, confirmation, counter-screen for TRPC6 inhibitor project, cell-based | shares compounds with TRPC6 inhibitor | parental HEK293 membrane potential dye fluorescence | membrane potential signal change, % at 10 µM | 920 compounds, 60% hits | AID 2780, 2010;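 active = membrane potential signal shifting up or down by more than 3 SD of buffer-only wells, on both duplicate plates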
HEK293 MPD ctr-2 = parental HEK293 membrane potential modulation, confirmation, counter-screen for TRPC6 modulator project, cell-based. shares compounds with TRPC6 inhibitor. membrane potential dye fluorescence. membrane potential signal change, % at 10 µM. 2,400 compounds, 51% hits. AID 488924, 2010;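 active = membrane potential signal moves up or down beyond 5 SD from buffer-only wells, on both duplicate plates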
HEK293 MPD ctr 2-2 = second check of TRPC6 modulator effects in parental HEK293 cells | shares compounds with TRPC6 inhibitor | membrane potential dye fluorescence; after compound, maximal acetylcholine stimulation | inhibition, % at 10 µM | 2,400 compounds, 14% hits | AID 488926;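 active = membrane potential signal drops by more than 5 SD from the mean control signal, in both duplicate plates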
TRPC4 ctr mod = TRPC4 modulation by TRPC6 hit compounds, confirmation, selectivity assay for TRPC6 modulator project, cell-based, HEK293 TRPC4/mu-opioid, membrane potential dye, mouse; 2,400 compounds, 69% hits; shares compounds with TRPC6 inhibitor; percent change from control (negative = decrease, positive = increase), % at 10 µM; membrane potential fluorescence;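 active = membrane potential signal moved up or down beyond 5 SD of buffer control wells, in both duplicate plates, actives on both sides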
TRPC4 ctr inh 2 = second selectivity test of TRPC6 modulators against mouse TRPC4. shares compounds with TRPC6 inhibitor. inhibition, % at 10 µM. 2,400 compounds, 55% hits. HEK293 TRPC4/mu-opioid, membrane potential dye fluorescence; stimulated with maximal-effect DAMGO;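 active = drop in membrane potential signal beyond 5 SD of the control wells in both duplicate plates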;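 note: TRPC4 counter screen for TRPC6 hits run under conditions tuned for TRPC6 not TRPC4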
TRPC6 block conf = mouse TRPC6 channel inhibitors, confirmation, HEK293 cells, membrane potential dye, duplicate; shares compounds with TRPC6 inhibitor; 3,300 compounds, 43% hits; ACh-evoked depolarization; inhibition, % at 10 µM; AID 488960, 2010;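 active = fluorescence ratio falls more than 5 SD below the full-stimulation control mean, in both duplicate runs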;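 note: integrated fluorescence ratio of peak minus minimum over baseline after agonist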
TRPC6 act conf = mouse TRPC6 channel activators, confirmation, HEK293 cells, membrane potential dye, duplicate. HEK293-TRPC6 membrane potential dye fluorescence, FDSS. activation, % at 10 µM. AID 488961, 2010. shares compounds with TRPC6 inhibitor. 2,800 compounds, 11% hits;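 active = ratio signal rise beyond 5 SD above unstimulated control wells' mean, seen in both duplicate runs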
Each line names hits and unclear results; the compound was inactive in the other large screens (follow-up assays come after a bar, where shown).

Cn1c(=O)cc2c3c(c(N4CCCCC4)ccc31)C(=O)c1ccccc1-2	TRPC6 inhibitor -5.1 | HEK293 MPD ctr-2 -182% | HEK293 MPD ctr 2-2 inactive | TRPC4 ctr mod -42% | TRPC4 ctr inh 2 54% | TRPC6 block conf 39% | TRPC6 act conf inactive
O=C(CSCc1ccc(F)cc1)N1CCN(c2ccc(F)cc2)CC1	TRPC6 inhibitor -5.4 | HEK293 MPD ctr-2 inactive | HEK293 MPD ctr 2-2 inactive | TRPC4 ctr mod inactive | TRPC4 ctr inh 2 inactive | TRPC6 block conf inactive | TRPC6 act conf inactive
CNC(=O)COc1ncnc2scc(-c3ccc(F)cc3)c12	none
Cc1cc(C)c2c(n1)nn1c(NCCCN(C)C)cc(C)nc21	none
COc1ccc(Nc2c(-c3ccc(C)cc3)nc3cnccn23)cc1	none
Cc1cc(NCCCn2ccnc2)n2nc(-c3ccc(F)cc3)cc2n1	TRPC6 inhibitor -10 | HEK293 MPD ctr-2 -299.5% | HEK293 MPD ctr 2-2 92.5% | TRPC4 ctr mod -53.5% | TRPC4 ctr inh 2 62.0% | TRPC6 block conf 72.0% | TRPC6 act conf inactive
O=C(NC(=S)NC1CCSC1=O)c1cccs1 (configuration not stated)	TRPC6 inhibitor -6.4 | HEK293 MPD ctr-2 inactive | HEK293 MPD ctr 2-2 inactive | TRPC4 ctr mod inactive | TRPC4 ctr inh 2 inactive | TRPC6 block conf inactive | TRPC6 act conf inactive
COc1cc(NC(=O)CC2NCCNC2=O)cc(OC)c1 (configuration not stated)	TRPC6 inhibitor -6.1 | HEK293 MPD ctr-2 inactive | HEK293 MPD ctr 2-2 inactive | TRPC4 ctr mod inactive | TRPC4 ctr inh 2 inactive | TRPC6 block conf inactive | TRPC6 act conf inactive
N#CCOC(=O)[C@H](Cc1ccccc1)N1C(=O)c2ccccc2C1=O	TRPC6 inhibitor -7.1 | TRPC4 spec 2 inactive | TRPC4 spec -0.7% | HEK293 MPD ctr 2-1 inactive | HEK293 MPD ctr-1 inactive | TRPC6 block conf inactive | TRPC6 act conf inactive
Cc1ccc(N2C(=O)NC(NS(=O)(=O)c3ccccc3)(C(F)(F)F)C2=O)cc1C (configuration not stated)	none
COc1ccc(C(=O)OCC(=O)NCCN2C(=O)CSC2=O)cc1	none
O=C(Cn1cccc1C(=O)c1ccccc1)NCc1ccccc1Cl	TRPC6 inhibitor -5.1 | HEK293 MPD ctr-2 inactive | HEK293 MPD ctr 2-2 inactive | TRPC4 ctr mod inactive | TRPC4 ctr inh 2 inactive | TRPC6 block conf inactive | TRPC6 act conf inactive
CCN(CC)CCCNC(=O)c1ccc(CS(=O)(=O)c2ccccc2OC)o1	none
Cc1cc(Nc2ccc([N+](=O)[O-])cc2)c2ccccc2n1	none
N=c1c(C(=O)NC2CCCC2)cc2c(=O)n3ccccc3nc2n1Cc1ccccc1	TRPC6 inhibitor -5.18 | HEK293 MPD ctr-2 -169.5% | HEK293 MPD ctr 2-2 inactive | TRPC4 ctr mod -34.5% | TRPC4 ctr inh 2 48.0% | TRPC6 block conf inactive | TRPC6 act conf inactive
COc1ccc(-c2coc3cc(OC)cc(O)c3c2=O)cc1	TRPC6 inhibitor -8.6 | HEK293 MPD ctr-2 inactive | HEK293 MPD ctr 2-2 inactive | TRPC4 ctr mod inactive | TRPC4 ctr inh 2 inactive | TRPC6 block conf inactive | TRPC6 act conf inactive
Cc1cccc(NS(=O)(=O)c2cc(C(=O)N3CCN(C)CC3)ccc2C)c1	none
N=c1c(C(=O)NCC2CCCO2)cc2c(=O)n3ccccc3nc2n1Cc1ccccc1 (configuration not stated)	TRPC6 inhibitor -7.4 | HEK293 MPD ctr-2 -125% | HEK293 MPD ctr 2-2 78% | TRPC4 ctr mod -28% | TRPC4 ctr inh 2 38% | TRPC6 block conf 45% | TRPC6 act conf inactive
O=C1c2cccc(Cl)c2C(=O)c2c1cccc2N1CCCC1	TRPC6 inhibitor -8.28 | HEK293 MPD ctr-2 -98.5% | HEK293 MPD ctr 2-2 inactive | TRPC4 ctr mod -26.0% | TRPC4 ctr inh 2 75.5% | TRPC6 block conf inactive | TRPC6 act conf inactive
COc1ccc([C@H]2C=C3CN(C(=O)OC(C)(C)C)S(=O)(=O)[C@H]3C[C@H]2OC(=O)c2cccs2)cc1	none
CC[n+]1c(/C=C/Nc2ccccc2)oc2ccccc21	TRPC6 inhibitor -7.3 | HEK293 MPD ctr-2 -169% | HEK293 MPD ctr 2-2 76% | TRPC4 ctr mod -44% | TRPC4 ctr inh 2 82% | TRPC6 block conf 69% | TRPC6 act conf inactive

Screening results deposited in PubChem by Johns Hopkins Ion Channel Center.
